The RNAGym collection of RNA variant scans (doi:10.1126/science.aae0568)
This sample holds only a part of the variants without activity.

B1: tRNA (parent)
chain: GUUCCGUUGGCGUAAUGGUAACGCGUCUCCCUCCUAAGGAGAAGACUGCGGGUUCGAGUCCCGUACGGAACG

Variants of: B1
Experiment: yeast fitness relative to wild type (ratio to wild type); higher = fitter; tRNA-Arg(CCU), competitive growth, 37 C, YPD
In short: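 Genotype frequency changes were the basis for Darwinian fitness relative to wild type. The frequencies came from 100-nucleotide paired-end sequencing of gene amplicons from the start population and each end population of pooled yeast strains with tRNA-Arg(CCU) gene variants at the native locus. Competition ran in YPD at 37°C for 24 hours in six replicates, genotypes needed ≥ 100 starting reads, and estimates < 0.5 were set to 0.5.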

Which yeast fitness does the source give for C34U C55A C62U C66U here?
Its yeast fitness is ≤ 0.5.

For U35G C61G, which yeast fitness is on record?
Its yeast fitness is ≤ 0.5.

Which yeast fitness does the source give for A36C U47A G48C U54G C62U here?
The yeast fitness was ≤ 0.5.

Which yeast fitness does the source give for A36C U47A G48C U54G C60G here?
Its yeast fitness is ≤ 0.5.

Which yeast fitness does the source give for U35C C55G A57G here?
Its yeast fitness is 0.606.

Which yeast fitness does the source give for C34U C46G A65U here?
Its yeast fitness is 0.563.

For C34U U53C C55U, which yeast fitness is on record?
Its yeast fitness is ≤ 0.5.

Which yeast fitness does the source give for C34U U35C A69U here?
The yeast fitness was ≤ 0.5.

Which yeast fitness does the source give for U35A A43C here?
The yeast fitness was 0.636.

Which yeast fitness does the source give for A36C G58C here?
Its yeast fitness is 0.618.

For A36C G44C G51C, which yeast fitness is on record?
Its yeast fitness is ≤ 0.5.

For C34U G44C A45C C66A, which yeast fitness is on record?
The yeast fitness was 0.591.

Which yeast fitness does the source give for C34U G63C here?
Its yeast fitness is ≤ 0.5.

With U35G G56A as the variant, how does the yeast fitness read?
The yeast fitness was 0.599.

For U35G C55G C62U, which yeast fitness is on record?
Its yeast fitness is ≤ 0.5.

With C34U U47C A69U as the variant, how does the yeast fitness read?
Its yeast fitness is 0.506.

Which yeast fitness does the source give for C34U C46G here?
The yeast fitness was 0.705.

With U35A A65G C66U as the variant, how does the yeast fitness read?
The yeast fitness was 0.675.

With U35G G63A G68C as the variant, how does the yeast fitness read?
Its yeast fitness is ≤ 0.5.

For A36C U53G, which yeast fitness is on record?
The yeast fitness was ≤ 0.5.

With A36G A42G C55A as the variant, how does the yeast fitness read?
Its yeast fitness is ≤ 0.5.

For U35C G41A, which yeast fitness is on record?
The yeast fitness was 0.882.

Which yeast fitness does the source give for U35C C61U here?
Its yeast fitness is 0.968.

Which yeast fitness does the source give for U35C C61A here?
The yeast fitness was ≤ 0.5.

For A36G A40C, which yeast fitness is on record?
The yeast fitness was 0.961.

With A36G A40U as the variant, how does the yeast fitness read?
The yeast fitness was 0.938.

With U35A C55A C66A as the variant, how does the yeast fitness read?
The yeast fitness was ≤ 0.5.

For U35G A40G A57G, which yeast fitness is on record?
Its yeast fitness is 0.548.

For U35A U53C A57C, which yeast fitness is on record?
Its yeast fitness is ≤ 0.5.

With A36C C61G A70C as the variant, how does the yeast fitness read?
The yeast fitness was 0.569.

Which yeast fitness does the source give for A36C U47A G48C U54G here?
The yeast fitness was 0.544.

With A36C G39A as the variant, how does the yeast fitness read?
Its yeast fitness is ≤ 0.5.

Which yeast fitness does the source give for U35C U54G here?
The yeast fitness was 0.552.

Which yeast fitness does the source give for U35C U54A here?
The yeast fitness was ≤ 0.5.

With C34U C49U U53C as the variant, how does the yeast fitness read?
The yeast fitness was ≤ 0.5.

Which yeast fitness does the source give for A36C G68C here?
The yeast fitness was 0.591.

Which yeast fitness does the source give for A36G A37G G58C here?
The yeast fitness was 0.649.

For U35A U59G, which yeast fitness is on record?
Its yeast fitness is 0.62.

With U35A U59A as the variant, how does the yeast fitness read?
The yeast fitness was 0.591.

With U35G U54A C62U G68A as the variant, how does the yeast fitness read?
Its yeast fitness is ≤ 0.5.

With C34U G48C C66U as the variant, how does the yeast fitness read?
The yeast fitness was 0.635.

Which yeast fitness does the source give for U35C A42G here?
Its yeast fitness is 0.761.

With A36C G41A U53C as the variant, how does the yeast fitness read?
The yeast fitness was 0.56.

With U35C G67C as the variant, how does the yeast fitness read?
The yeast fitness was 0.939.

Which yeast fitness does the source give for U35C G67A here?
Its yeast fitness is 0.637.

Which yeast fitness does the source give for C34U C60G here?
The yeast fitness was 0.716.

For A36C A45C C55G C62A G68A, which yeast fitness is on record?
The yeast fitness was 0.575.

With C34U U35A A57C G58A A70U as the variant, how does the yeast fitness read?
The yeast fitness was 0.586.

For C34U C61G C66U, which yeast fitness is on record?
Its yeast fitness is 0.595.

With C34U U53C A69C as the variant, how does the yeast fitness read?
The yeast fitness was ≤ 0.5.

Which yeast fitness does the source give for U35A C46A C49G here?
Its yeast fitness is ≤ 0.5.

For U35C G39C U47A, which yeast fitness is on record?
Its yeast fitness is ≤ 0.5.

Which yeast fitness does the source give for C34U U35C A45G U54A here?
Its yeast fitness is 0.704.

With C34U G44A C49A G56C C62A A65C as the variant, how does the yeast fitness read?
Its yeast fitness is ≤ 0.5.

Which yeast fitness does the source give for A36C A45C U54A A57U A65U here?
Its yeast fitness is ≤ 0.5.

Which yeast fitness does the source give for C34U U35C A40G U47C here?
Its yeast fitness is ≤ 0.5.

Which yeast fitness does the source give for C34U C49A A69C here?
Its yeast fitness is ≤ 0.5.

Which yeast fitness does the source give for C34U G68U A69C here?
The yeast fitness was ≤ 0.5.

Which yeast fitness does the source give for U35A G63C here?
Its yeast fitness is 0.56.

For C34U C62A C66U, which yeast fitness is on record?
The yeast fitness was ≤ 0.5.

For A36C U47C, which yeast fitness is on record?
Its yeast fitness is 0.674.

For U35A A36U A45C, which yeast fitness is on record?
Its yeast fitness is 0.531.

With A36C G52A C61A as the variant, how does the yeast fitness read?
Its yeast fitness is ≤ 0.5.

For U35C G52C, which yeast fitness is on record?
The yeast fitness was ≤ 0.5.

Which yeast fitness does the source give for A36C A37C A65C here?
The yeast fitness was ≤ 0.5.

Which yeast fitness does the source give for U35A G67A here?
Its yeast fitness is 0.714.

With U35A G67C as the variant, how does the yeast fitness read?
Its yeast fitness is 0.657.

For U35C G41A A43C A57G, which yeast fitness is on record?
The yeast fitness was 0.501.

Which yeast fitness does the source give for C34U G52A U54A C66U A69C here?
The yeast fitness was ≤ 0.5.

For U35C A37C, which yeast fitness is on record?
The yeast fitness was 0.817.

With U35C C49G A70U as the variant, how does the yeast fitness read?
Its yeast fitness is 0.563.

With U35C G41A A70G as the variant, how does the yeast fitness read?
The yeast fitness was 0.689.

For U35A A70G, which yeast fitness is on record?
Its yeast fitness is 0.588.

With U35A A70U as the variant, how does the yeast fitness read?
Its yeast fitness is 0.787.

Which yeast fitness does the source give for U35A A70C here?
Its yeast fitness is 0.769.

Which yeast fitness does the source give for C34U C49A G67A here?
Its yeast fitness is ≤ 0.5.

With U35C C55G as the variant, how does the yeast fitness read?
The yeast fitness was 0.59.

For U35C A36C A45C, which yeast fitness is on record?
Its yeast fitness is 0.522.

With U35A A36G A40U A42U C55G as the variant, how does the yeast fitness read?
Its yeast fitness is ≤ 0.5.

Which yeast fitness does the source give for U35A C46A C49G G52A C60U A69G here?
Its yeast fitness is ≤ 0.5.

With A36C A42C as the variant, how does the yeast fitness read?
The yeast fitness was 0.727.

For A36G A37G A45C G51C U59G, which yeast fitness is on record?
The yeast fitness was ≤ 0.5.

Which yeast fitness does the source give for C34U C49A G52A here?
The yeast fitness was 0.59.

For C34U U47A, which yeast fitness is on record?
The yeast fitness was 0.621.
